The results in this text go back to ChEMBL document CHEMBL3045256, “Design, synthesis, structure, and acaricidal/insecticidal activity of novel spirocyclic tetronic acid derivatives containing an oxalyl moiety” (2011).

By mortality is commonly meant the share of the test organisms that died.

What all share (assay type): functional
Assay [1] deals with Tetranychus cinnabarinus. Nature of the assay: Acaricidal activity against larvae of Tetranychus cinnabarinus (carmine spider mite) in sieva bean leaves assessed as mortality at 5 mg/kg at 25 +/-1 degC treated for 3 secs measured after 4 days. As to conditions: 96 h.
Assay [2] deals with Helicoverpa armigera. The assay can be described thus: Stomach toxicity against third-instar larval stage of Helicoverpa armigerain compound-pretreated corn leaves assessed as mortality at 600 mg/kg at 25 +/-1 degC after 4 days by leaf-dip method. Put shortly: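 Leaf-dip assay on cotton bollworm. Corn leaves were dipped in test solution and air-dried. The treated pieces were placed individually into 24-hole boxes. Run at 25 ± 1 °C.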

For assay [3], the system named is Tetranychus cinnabarinus. The assay can be described thus: Ratio of mortality against eggs of Tetranychus cinnabarinus (carmine spider mite) to mortality against larvae of carmine spider mite.
Assay [4] concerns Tetranychus cinnabarinus. The assay can be described thus: Acaricidal activity against eggs of Tetranychus cinnabarinus (carmine spider mite) in sieva bean leaves assessed as mortality at 0.05 mg/kg at 25 +/-1 degC treated for 3 secs measured after 4 days. As to conditions: 96 h.
The test system of assay [5] is Tetranychus cinnabarinus. Nature of the assay: Acaricidal activity against eggs of Tetranychus cinnabarinus (carmine spider mite) in sieva bean leaves assessed as mortality at 5 mg/kg at 25 +/-1 degC treated for 3 secs measured after 4 days. Particulars: 96 h.
Assay [6] relates to Tetranychus cinnabarinus. Nature of the assay: Acaricidal activity against eggs of Tetranychus cinnabarinus (carmine spider mite) in sieva bean leaves assessed as mortality at 0.5 mg/kg at 25 +/-1 degC treated for 3 secs measured after 4 days. Particulars: 96 h.
Assay [7] deals with Tetranychus cinnabarinus. Nature of the assay: Acaricidal activity against eggs of Tetranychus cinnabarinus (carmine spider mite) in sieva bean leaves assessed as mortality at 0.25 mg/kg at 25 +/-1 degC treated for 3 secs measured after 4 days. Particulars: 96 h.
In assay [8] the test system is Ostrinia nubilalis. Nature of the assay: Stomach toxicity against third-instar larval stage of Ostrinia nubilalis (European corn borer) in corn leaves assessed as mortality at 600 mg/kg at 25 +/-1 degC treated for 3-5 secs before larval infestation after 4 days by leaf-dip method. As to conditions: 96 h. In short, it runs like this:
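Corn leaf disks (about 5 cm) were dipped for 3–5 s and air-dried. Each disk was placed in a 7 cm glass vessel with 10 third-instar corn borer larvae. Percentage mortality was scored 4 days after treatment. Controls were acetone-treated leaves. Run at 25 ± 1 °C.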

Assay [9] relates to Tetranychus cinnabarinus. The assay can be described thus: Acaricidal activity against eggs of Tetranychus cinnabarinus (carmine spider mite) in sieva bean leaves assessed as mortality at 0.1 mg/kg at 25 +/-1 degC treated for 3 secs measured after 4 days. Particulars: 96 h.
Assay [10] deals with Tetranychus cinnabarinus. The assay can be described thus: Acaricidal activity against larvae of Tetranychus cinnabarinus (carmine spider mite) in sieva bean leaves assessed as mortality at 2.5 mg/kg at 25 +/-1 degC treated for 3 secs measured after 4 days. Particulars: 96 h.
Assay [11] relates to Tetranychus cinnabarinus. Nature of the assay: Acaricidal activity against eggs of Tetranychus cinnabarinus (carmine spider mite) in sieva bean leaves assessed as mortality at 2.5 mg/kg at 25 +/-1 degC treated for 3 secs measured after 4 days. Particulars: 96 h.
The test system of assay [12] is Tetranychus cinnabarinus. The assay can be described thus: Toxicity ratio of spiromesifen LC50 to compound LC50 for eggs of Tetranychus cinnabarinus (carmine spider mite) treated for 3 secs measured after 4 days.
Assay [13] concerns Tetranychus cinnabarinus. The assay can be described thus: Acaricidal activity against eggs of Tetranychus cinnabarinus (carmine spider mite) in sieva bean leaves assessed as mortality at 1 mg/kg at 25 +/-1 degC treated for 3 secs measured after 4 days. As to conditions: 96 h.
Assay [14] deals with Tetranychus cinnabarinus. The assay can be described thus: Acaricidal activity against larvae of Tetranychus cinnabarinus (carmine spider mite) in sieva bean leaves assessed as mortality at 10 mg/kg at 25 +/-1 degC treated for 3 secs measured after 4 days. As to conditions: 96 h.
In assay [15] the test system is Tetranychus cinnabarinus. The assay can be described thus: Acaricidal activity against eggs of Tetranychus cinnabarinus (carmine spider mite) in sieva bean leaves assessed as mortality at 25 +/-1 degC treated for 3 secs measured after 4 days.
The subject of assay [16] is Mythimna separata. Nature of the assay: Stomach toxicity against fourth-instar larval stage of Mythimna separata (Oriental armyworm) in compound-pretreated corn leaves assessed as mortality at 600 mg/kg at 25 +/-1 degC after 4 days. Put shortly: (§1)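 Foliar application to oriental armyworm. Single corn leaves were laid on moistened filter paper in Petri dishes. Bioassays were run at 25 ± 1 °C.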

Assay [17] has as its system Tetranychus cinnabarinus. Nature of the assay: Acaricidal activity against larvae of Tetranychus cinnabarinus (carmine spider mite) in sieva bean leaves assessed as mortality at 1 mg/kg at 25 +/-1 degC treated for 3 secs measured after 4 days. Particulars: 96 h.
Assay [18] concerns Tetranychus cinnabarinus. Nature of the assay: Acaricidal activity against larvae of Tetranychus cinnabarinus (carmine spider mite) in sieva bean leaves assessed as mortality at 0.5 mg/kg at 25 +/-1 degC treated for 3 secs measured after 4 days. As to conditions: 96 h.
Assay [19] relates to Mythimna separata. The assay can be described thus: Stomach toxicity against fourth-instar larval stage of Mythimna separata (Oriental armyworm) in compound-pretreated corn leaves assessed as mortality at 100 mg/kg at 25 +/-1 degC after 4 days. Put shortly: as §1
The test system of assay [20] is Mythimna separata. The assay can be described thus: Stomach toxicity against fourth-instar larval stage of Mythimna separata (Oriental armyworm) in compound-pretreated corn leaves assessed as mortality at 50 mg/kg at 25 +/-1 degC after 4 days. In short, it runs like this:
as §1

The subject of assay [21] is Plutella xylostella. The assay can be described thus: Stomach toxicity against third-instar larval stage of Plutella xylostella (diamondback moth) in cabbage leaves assessed as mortality at 200 mg/kg at 25 +/-1 degC treated for 3 secs before larval infestation after 4 days by leaf-dip method. Particulars: 96 h. Put shortly: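 Cabbage leaf disks (6 cm × 2 cm) were dipped in test solution for 3 s and air-dried. Each disk was placed in a glass tube and given seven third-instar diamondback moth larvae. Percentage mortality was scored after 4 days. Controls were water and dimethylformamide. Each treatment was done three times at 25 ± 1 °C.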

For the molecule `Cc1cc(C)c(C2=C(OC(=O)C(=O)N(C(C)C)C(C)C)C3(CCCC3)OC2=O)c(C)c1`, the mortality at 5 mg/kg in [1] was 80%; in assay [5], 100%. Moreover, the figures for the mortality at 600 mg/kg in [2], in assay [8] and in assay [16] were 40%, 80% and 50%, respectively. The Ratio in assay [3] came out at 25. In addition, in assay [4], the mortality at 0.05 mg/kg worked out at 10%. In addition, in assay [6], the mortality at 0.5 mg/kg worked out at 100%. Also, the mortality at 0.25 mg/kg in [7] amounted to 80%. In assay [9], the mortality at 0.1 mg/kg was found to be 40%. Moreover, the mortality at 2.5 mg/kg worked out at 40% in [10] and 100% in assay [11]. Further, the RatioLC50 in assay [12] is recorded as 1.4. In addition, the mortality at 1 mg/kg in assay [13] was 100%. The mortality at 10 mg/kg in [14] is 100%. Besides, in assay [15], the LC50 turned out to be 0.1147 mg/kg.

With `Cc1cc(C)c(C2=C(OC(=O)C(=O)N3CCCCC3)C3(CCCC3)OC2=O)c(C)c1`, the mortality at 5 mg/kg in assay [1] is 90%; in [5], 100%. The values for the mortality at 600 mg/kg in assay [2], in assay [8] and in [16] were 30%, 40% and 40%, respectively. In addition, the Ratio in assay [3] stood at 25. Besides, the mortality at 0.05 mg/kg in assay [4] was determined as 30%. Further, in assay [6], the mortality at 0.5 mg/kg was 100%. Also, in assay [7], the mortality at 0.25 mg/kg was 100%. In addition, the mortality at 0.1 mg/kg in assay [9] is 60%. Besides, the mortality at 2.5 mg/kg in [10] was determined as 70%; in assay [11], 100%. Besides, the RatioLC50 in assay [12] came out at 2.3. Moreover, the mortality at 1 mg/kg in assay [13] worked out at 100%. Moreover, in [14], the mortality at 10 mg/kg was 100%. The LC50 in assay [15] was determined as 0.0675 mg/kg.

On to `Cc1cc(C)c(C2=C(OC(=O)CC(C)(C)C)C3(CCCC3)OC2=O)c(C)c1` [SPIROMESIFEN], for which the mortality at 1 mg/kg in [17] and in assay [13] was 90% in each case. The mortality at 5 mg/kg in [1] and in assay [5] was 100% each time. For the same molecule, the mortality at 600 mg/kg in [2] was 50%; in [8], 60%. Further, the mortality at 0.05 mg/kg in [4] was 0%. The mortality at 0.5 mg/kg in [6] and in assay [18] was 90% each time. Moreover, the mortality at 0.25 mg/kg in [7] was found to be 60%. Further, in assay [9], the mortality at 0.1 mg/kg stood at 20%. Besides, the mortality at 2.5 mg/kg in assay [10] and in assay [11] was 100% each time. Also, the mortality at 100 mg/kg in assay [19] was determined as 100%. In addition, the mortality at 50 mg/kg in assay [20] turned out to be 60%. The RatioLC50 in [12] is listed as 1. In addition, the mortality at 200 mg/kg in assay [21] turned out to be 70%. The mortality at 10 mg/kg in [14] came to 100%. Further, the LC50 in [15] is 0.1567 mg/kg.
